Data from ChEMBL document CHEMBL4033798, “Discovery of Novel KRAS-PDEδ Inhibitors by Fragment-Based Drug Design” (J Med Chem, 2018).

Legend:
[1] = test system: CAPAN-1; experiment: Antiproliferative activity against KRAS-dependent human Capan1 cells after 48 hrs by CCK8 assay; details: CAPAN-1, 48 h
[2] = test system: CAPAN-1; experiment: Induction of apoptosis in KRAS-dependent human Capan1 cells after 48 hrs by Annexin-V FITC/propidium iodide staining-based flow cytometry; type: functional, cell-based
In short: (§1)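 Capan-1 cells were exposed to compound for 48 h, with 0.1% DMSO as the vehicle control. The read-out is the percentage of apoptotic cells. Compounds were tested at 10, 25 or 50 μM.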

[3] = test system: CAPAN-1; experiment: Induction of apoptosis in KRAS-dependent human Capan1 cells at 25 uM incubated for 48 hrs by Annexin-V FITC/propidium iodide staining-based flow cytometry (reference value: 3.51%); type: functional; in short: as §1
[4] = test system: CAPAN-1; experiment: Induction of apoptosis in KRAS-dependent human Capan1 cells at 10 uM incubated for 48 hrs by Annexin-V FITC/propidium iodide staining-based flow cytometry (reference value: 3.51%); type: functional; in short: as §1
[5] = test system: CAPAN-1; experiment: Induction of apoptosis in KRAS-dependent human Capan1 cells at 50 uM incubated for 48 hrs by Annexin-V FITC/propidium iodide staining-based flow cytometry (reference value: 3.51%); type: functional; in short: as §1

Row | SMILES | IC50 [1] [µM] | also measured
1 | O=C1c2cc(F)ccc2NC(c2ccccc2F)N1C1CCN(CCCn2ccnc2-c2ccccc2)CC1 (stereo not drawn) | 33 | 
2 | CN1c2ccc(F)cc2C(=O)N(C2CCN(CCCn3ccnc3-c3ccccc3)CC2)C1c1ccccc1F (stereo not drawn) | 47 | 
3 | O=C1c2ccccc2NC(c2ccccc2F)N1CCOc1ccc(-c2nc3ccccc3n2Cc2ccncc2)cc1 (stereo not drawn) | > 100 | 
4 | Cc1nccn1CCOc1ccc(N2C(=O)c3ccccc3NC2c2ccccc2F)cc1 (stereo not drawn) | > 100 | 
5 | O=C1c2ccccc2NC(c2ccccc2F)N1c1ccc(OCCn2c(-c3ccccc3)nc3ccccc32)cc1 (stereo not drawn) | > 100 | 
6 | Cc1ccc2c(c1)C(=O)N(CCOc1ccc(-c3nc4ccccc4n3Cc3ccncc3)cc1)C(c1ccccc1F)N2 (stereo not drawn) | > 100 | 
7 | O=C1c2ccc(F)cc2NC(c2ccccc2F)N1C1CCN(CCCn2ccnc2-c2ccccc2)CC1 (stereo not drawn) | 35 | 
8 | O=C1c2cc(F)ccc2NC(c2ccccc2F)N1CCOc1ccc(-c2nc3ccccc3n2Cc2ccncc2)cc1 (stereo not drawn) | > 100 | 
9 | O=C1c2cc(Cl)ccc2NC(c2ccccc2F)N1CCOc1ccc(-c2nc3ccccc3n2Cc2ccncc2)cc1 (stereo not drawn) | > 100 | 
10 | Cc1nc2ccccc2n1CCOc1ccc(N2C(=O)c3ccccc3NC2c2ccccc2F)cc1 (stereo not drawn) | > 100 | 
11 | O=C1c2cc(F)ccc2N(CC2CCC2)C(c2ccccc2F)N1C1CCN(CCCn2ccnc2-c2ccccc2)CC1 (stereo not drawn) | 11.6 | 
12 | Cc1ccc2c(c1)NC(c1ccccc1F)N(C1CCN(CCCn3ccnc3-c3ccccc3)CC1)C2=O (stereo not drawn) | 78 | 
13 | COc1ccc2c(c1)NC(c1ccccc1F)N(CCOc1ccc(-c3nc4ccccc4n3Cc3ccncc3)cc1)C2=O (stereo not drawn) | > 100 | 
14 | O=C1c2ccccc2NC(c2ccccn2)N1c1ccc(OCCn2c(-c3ccccc3)nc3ccccc32)cc1 (stereo not drawn) | > 100 | 
15 | Cc1nccn1CCOc1ccc(N2C(=O)c3ccccc3NC2c2ccccn2)cc1 (stereo not drawn) | > 100 | 
16 | O=C1c2cc(F)ccc2N(CC2CC2)C(c2ccccc2F)N1C1CCN(CCCn2ccnc2-c2ccccc2)CC1 (stereo not drawn) | 8.8 | Activity [2]: Dose-dependent effect; Activity [3]: 36.4%; Activity [4]: 17.95%
17 | O=C1c2cc(F)ccc2N(CC2CCCCC2)C(c2ccccc2F)N1C1CCN(CCCn2ccnc2-c2ccccc2)CC1 (stereo not drawn) | 54.6 | 
18 | O=C1c2ccccc2NC(c2ccccn2)N1c1ccc(OCCn2ccnc2-c2ccccc2)cc1 (stereo not drawn) | 52 | 
19 | O=C1c2ccccc2NC(c2ccccn2)N1c1ccc(OCCn2ccnc2)cc1 (stereo not drawn) | > 100 | 
20 | COc1ccc2c(c1)NC(c1ccccc1F)N(C1CCN(CCCn3ccnc3-c3ccccc3)CC1)C2=O (stereo not drawn) | 82 | 
21 | COc1ccc2c(c1)C(=O)N(C1CCN(CCCn3ccnc3-c3ccccc3)CC1)C(c1ccccc1F)N2 (stereo not drawn) | 74 | 
22 | O=C1c2ccccc2NC(c2ccccc2F)N1c1ccc(OCCn2ccnc2)cc1 (stereo not drawn) | > 100 | 
23 | O=C1c2ccc(Cl)cc2NC(c2ccccc2F)N1CCOc1ccc(-c2nc3ccccc3n2Cc2ccncc2)cc1 (stereo not drawn) | > 100 | 
24 | O=C1c2ccccc2NC(c2ccccc2F)N1C1CCN(CCCn2ccnc2-c2ccccc2)CC1 (stereo not drawn) | 34 | 
25 | O=C1c2ccccc2NC(c2ccccc2F)N1c1ccc(OCCn2ccnc2-c2ccccc2)cc1 (stereo not drawn) | > 100 | 
26 | Cc1ccc(-n2nc3c(=O)n(CCCC(=O)NCC(C)c4ccccc4)nc(C)c3c2C)cc1 (stereo not drawn) | 48 | Activity [5]: 20.5%
27 | Cc1ccc2c(c1)C(=O)N(C1CCN(CCCn3ccnc3-c3ccccc3)CC1)C(c1ccccc1F)N2 (stereo not drawn) | 42 | 
28 | O=C1c2cc(F)ccc2N(CC2CCCC2)C(c2ccccc2F)N1C1CCN(CCCn2ccnc2-c2ccccc2)CC1 (stereo not drawn) | 12.4 | 
29 | O=C1c2ccc(F)cc2NC(c2ccccc2F)N1CCOc1ccc(-c2nc3ccccc3n2Cc2ccncc2)cc1 (stereo not drawn) | > 100 | 
